Source: ChEMBL document CHEMBL1134569, “Synthesis and in vitro and in vivo antimalarial activity of new 4-anilinoquinolines” (J Med Chem, 2001)

What was measured:
[1] = Cytotoxicity upon MRC-5 cells (diploid embryonic lung cell line) at 1 uM; format: cell-based, MRC5; details: human
Procedure, shortened: (§1)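 MRC-5 human diploid embryonic lung cells seeded at 5000/well, washed after 24 h, then given 2-fold drug dilutions in RPMI + 5% FCS (final DMSO below 0.5%). Incubated at 37 °C, 5% CO₂, for 7 days. MTT read-out at 540 nm, scored as percent absorbance reduction versus untreated controls.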

[2] = Cytotoxicity upon MRC-5 cells (diploid embryonic lung cell line) at 32 uM; format: cell-based, MRC5; details: human; procedure, shortened: as §1
[3] = Cytotoxicity upon MRC-5 cells (diploid embryonic lung cell line) at 8 uM; format: cell-based, MRC5; details: human; procedure, shortened: as §1
[4] = Cytotoxicity upon MPMs (mouse peritoneal macrophages) at 2 uM conc.; Toxic
Procedure, shortened: (§2)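 Mouse peritoneal macrophages harvested 48 h after potato-starch stimulation and seeded at 30000 cells/well. After 24 h, washed and exposed to 2-fold drug dilutions in RPMI + 5% FCS (final DMSO below 0.5%) at 37 °C, 5% CO₂, for 7 days. Toxicity scored microscopically as toxic or not versus untreated controls.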

[5] = Cytotoxicity upon MPMs (mouse peritoneal macrophages) at 32 uM; procedure, shortened: as §2
[6] = Cytotoxicity upon MPMs (mouse peritoneal macrophages) at 8 uM; procedure, shortened: as §2
[7] = system: Plasmodium falciparum; test: Inhibitory activity against chloroquine-resistant Plasmodium falciparum FcB1R; format: functional, organism-based; details: Plasmodium falciparum
[8] = Cytotoxicity upon MPMs (mouse peritoneal macrophages) at 2 uM; procedure, shortened: as §2
[9] = Cytotoxicity upon MPMs (mouse peritoneal macrophages) at 8 uM conc.;NT=No Toxicity; procedure, shortened: as §2
[10] = Cytotoxicity upon MPMs (mouse peritoneal macrophages) at 3.1 uM conc.;NT=No Toxicity; procedure, shortened: as §2
[11] = Cytotoxicity upon MPMs (mouse peritoneal macrophages) at 6.3 uM; procedure, shortened: as §2
[12] = Cytotoxicity upon MRC-5 cells (diploid embryonic lung cell line) at 12.5 uM; format: cell-based, MRC5; details: human; procedure, shortened: as §1
[13] = Cytotoxicity upon MRC-5 cells (diploid embryonic lung cell line) at 3.1 uM; format: cell-based, MRC5; details: human; procedure, shortened: as §1
[14] = Cytotoxicity upon MRC-5 cells (diploid embryonic lung cell line) at 6.3 uM; format: cell-based, MRC5; details: human; procedure, shortened: as §1
[15] = Cytotoxicity upon MPMs (mouse peritoneal macrophages) at 12.5 uM conc.; Toxic; procedure, shortened: as §2
[16] = Cytotoxicity upon MRC-5 cells (diploid embryonic lung cell line) at 25 uM conc.; format: cell-based, MRC5; details: human; procedure, shortened: as §1
[17] = Cytotoxicity upon MRC-5 cells (diploid embryonic lung cell line) at 1.6 uM conc.; format: cell-based, MRC5; details: human; procedure, shortened: as §1
[18] = Cytotoxicity upon MPMs (mouse peritoneal macrophages) at 12.5 uM conc.;NT=No Toxicity; procedure, shortened: as §2
[19] = system: Plasmodium falciparum; test: Inhibitory activity against chloroquine-resistant Plasmodium falciparum K1; format: functional, organism-based
[20] = system: Plasmodium falciparum; test: Inhibitory activity against chloroquine-sensitive Plasmodium falciparum THAI

SMILES | cytotoxicity at 1 µM [1] | cytotoxicity at 32 µM [2] | cytotoxicity at 8 µM [3] | Cytotoxicity [4] | Cytotoxicity [5] | Cytotoxicity [6] | IC50 [7] | NT [8] | NT [9] | NT [10] | NT [11] | cytotoxicity at 12.5 µM [12] | cytotoxicity at 3.1 µM [13] | cytotoxicity at 6.3 µM [14] | Cytotoxicity [15] | cytotoxicity at 25 µM [16] | cytotoxicity at 1.6 µM [17] | NT [18] | IC50 [19] | IC50 [20]
CCN(CC)c1ccc(CN2CCN(Cc3cc(NC(=O)CN4CCCCC4)cc(Nc4ccnc5cc(Cl)ccc45)c3)CC2)cc1 | 100% | 100% | 100% | Toxic | Cytotoxicity upon MPMs at 32 uM | Cytotoxicity upon MPMs at 32 uM | 11.9 nM |  |  |  |  |  |  |  |  |  |  |  |  | 
O=Cc1cc(NC(=O)CN2CCCCC2)cc(Nc2ccnc3cc(Cl)ccc23)c1 | 0% | 0% | 0% |  |  |  | 282 nM | Cytotoxicity upon MPMs at 2 uM | Cytotoxicity upon MPMs at 2 uM |  |  |  |  |  |  |  |  |  |  | 
CCN(CC)Cc1cc(NC(=O)CN2CCCCC2)cc(Nc2ccnc3cc(Cl)ccc23)c1 | 0% | 100% | 100% | Toxic | Cytotoxicity upon MPMs at 32 uM | Cytotoxicity upon MPMs at 32 uM | 8.2 nM |  |  |  |  |  |  |  |  |  |  |  |  | 
CC1CCN(CCCCCCCCCCCC(=O)Nc2cc(CO)cc(Nc3ccnc4cc(Cl)ccc34)c2)CC1 |  |  |  |  |  |  | 86 nM |  |  | Cytotoxicity upon MPMs at 6.3 uM | Cytotoxicity upon MPMs at 6.3 uM | 100% | 0% | 0% | Toxic |  |  |  |  | 
CN(C)CCNCc1cc(NC(=O)CN2CCCCC2)cc(Nc2ccnc3cc(Cl)ccc23)c1 | 0% | 100% | 15% |  | Cytotoxicity upon MPMs at 32 uM |  | 15.5 nM | Cytotoxicity upon MPMs at 2 uM | Cytotoxicity upon MPMs at 2 uM |  |  |  |  |  |  |  |  |  |  | 
O=C(CN1CCCCC1)Nc1cc(COC(=O)c2ccccc2)cc(Nc2ccnc3cc(Cl)ccc23)c1 |  |  |  |  |  |  | 75.5 nM | Cytotoxicity upon MPMs at 2 uM |  |  | Cytotoxicity upon MPMs at 2 uM |  |  | 38% | Toxic | 66% | 20% |  |  | 
O=C(CN1CCCCC1)Nc1cc(COC(=O)CCCCCN2CCCCC2)cc(Nc2ccnc3cc(Cl)ccc23)c1 |  |  |  |  |  |  | 27.4 nM | Cytotoxicity upon MPMs at 2 uM |  |  | Cytotoxicity upon MPMs at 2 uM |  |  | 81% |  | 92% | 0% | Cytotoxicity upon MPMs at 2 uM |  | 
O=C(CN1CCCCC1)Nc1cc(CN2CCCCC2)cc(Nc2ccnc3cc(Cl)ccc23)c1 | 43% | 100% | 100% | Toxic | Cytotoxicity upon MPMs at 32 uM | Cytotoxicity upon MPMs at 32 uM | 10.2 nM |  |  |  |  |  |  |  |  |  |  |  | 8.1 nM | 6.7 nM
CN1CCN(CCCCC(=O)OCc2cc(NC(=O)CN3CCCCC3)cc(Nc3ccnc4cc(Cl)ccc34)c2)CC1 |  |  |  |  |  |  | 65.1 nM | Cytotoxicity upon MPMs at 2 uM |  |  | Cytotoxicity upon MPMs at 2 uM |  |  | 0% |  | 97% | 0% | Cytotoxicity upon MPMs at 2 uM |  | 
COc1ccc(CNCc2cc(NC(=O)CN3CCCCC3)cc(Nc3ccnc4cc(Cl)ccc34)c2)cc1 | 100% | 100% | 100% | Toxic | Cytotoxicity upon MPMs at 32 uM | Cytotoxicity upon MPMs at 32 uM | 4.4 nM |  |  |  |  |  |  |  |  |  |  |  |  | 
O=C(CN1CCCCC1)Nc1cc(COC(=O)CCCCBr)cc(Nc2ccnc3cc(Cl)ccc23)c1 |  |  |  |  |  |  | 151 nM | Cytotoxicity upon MPMs at 2 uM |  |  | Cytotoxicity upon MPMs at 2 uM |  |  | 0% |  | 0% | 0% | Cytotoxicity upon MPMs at 2 uM |  | 
CCN(CC)CC(=O)Nc1cc(CO)cc(Nc2ccnc3cc(Cl)ccc23)c1 |  |  |  |  |  |  | 41.6 nM |  |  | Cytotoxicity upon MPMs at 6.3 uM | Cytotoxicity upon MPMs at 6.3 uM | 0% | 0% | 0% | Toxic |  |  |  |  | 
N#Cc1ccc(CN2CCN(Cc3cc(NC(=O)CN4CCCCC4)cc(Nc4ccnc5cc(Cl)ccc45)c3)CC2)cc1 | 0% | 100% | 100% |  | Cytotoxicity upon MPMs at 32 uM |  | 13.3 nM | Cytotoxicity upon MPMs at 2 uM | Cytotoxicity upon MPMs at 2 uM |  |  |  |  |  |  |  |  |  |  | 
O=C(CN1CCCCC1)Nc1cc(COC(=O)CCN2CCCCC2)cc(Nc2ccnc3cc(Cl)ccc23)c1 |  |  |  |  |  |  | 78.3 nM | Cytotoxicity upon MPMs at 2 uM |  |  | Cytotoxicity upon MPMs at 2 uM |  |  | 0% |  | 90% | 0% | Cytotoxicity upon MPMs at 2 uM |  | 
O=C(CCl)Nc1cc(CO)cc(Nc2ccnc3cc(Cl)ccc23)c1 |  |  |  |  |  |  | > 1000 nM |  |  | Cytotoxicity upon MPMs at 6.3 uM | Cytotoxicity upon MPMs at 6.3 uM | 92% | 0% | 0% | Toxic |  |  |  |  | 
O=C(CN1CCCC1)Nc1cc(CO)cc(Nc2ccnc3cc(Cl)ccc23)c1 |  |  |  |  |  |  | 44 nM |  |  | Cytotoxicity upon MPMs at 6.3 uM | Cytotoxicity upon MPMs at 6.3 uM | 0% | 0% | 0% | Toxic |  |  |  |  | 
O=C(CN1CCCCC1)Nc1cc(CNCc2ccc(Cl)cc2)cc(Nc2ccnc3cc(Cl)ccc23)c1 | 100% | 100% | 100% | Toxic | Cytotoxicity upon MPMs at 32 uM | Cytotoxicity upon MPMs at 32 uM | 4.6 nM |  |  |  |  |  |  |  |  |  |  |  |  | 
CCN(CC)CCCCC(=O)OCc1cc(NC(=O)CN2CCCCC2)cc(Nc2ccnc3cc(Cl)ccc23)c1 |  |  |  |  |  |  | 141 nM | Cytotoxicity upon MPMs at 2 uM |  |  | Cytotoxicity upon MPMs at 2 uM |  |  | 13% |  | 22% | 0% | Cytotoxicity upon MPMs at 2 uM |  | 
CC1CCN(CCC(=O)Nc2cc(CO)cc(Nc3ccnc4cc(Cl)ccc34)c2)CC1 |  |  |  |  |  |  | 136 nM |  |  | Cytotoxicity upon MPMs at 6.3 uM | Cytotoxicity upon MPMs at 6.3 uM | 100% | 0% | 0% | Toxic |  |  |  |  | 
CN(C)CCCNCc1cc(NC(=O)CN2CCCCC2)cc(Nc2ccnc3cc(Cl)ccc23)c1 | 0% | 78% | 0% |  | Cytotoxicity upon MPMs at 32 uM |  | 134 nM | Cytotoxicity upon MPMs at 2 uM | Cytotoxicity upon MPMs at 2 uM |  |  |  |  |  |  |  |  |  |  | 
